Published values collected from several papers.
Compare with care: the assays were run in different laboratories.
Target: Serine/threonine-protein kinase VRK2 (VRK2, Homo sapiens, UniProt Q86Y07)

| SMILES | read-out | mode | method | tested at | quantity | result |
| --- | --- | --- | --- | --- | --- | --- |
| Cn1c2c(c3ccc(Cl)c(Cl)c31)C(C#N)C1(CCNCC1)NC2=O (racemic) | thermal stability |  | DSF | 10 µM | ΔTm | 0.3 °C |
| FC(F)(F)c1ccc2c(c1)nc(-c1cccnc1)n2C1CC1 | cell-free assay |  | competition with immobilised ligand | 1 µM | remaining binding | 100% |
| CCN(CC)CCNC(=O)c1c(C)[nH]c(/C=C2\C(=O)Nc3ccc(F)cc32)c1C | enzyme activity | inhibitor |  | 10 µM | inhibition | -10% |
| O=C(Nc1cnc(Oc2ccc(F)cc2)nc1)N1CCc2ncccc2[C@@H]1c1ccc(F)cc1 | cell-free assay |  | competition with immobilised ligand | 1 µM | remaining binding | 100% |
| CCCS(=O)(=O)Nc1ccc(F)c(C(=O)c2c[nH]c3ncc(-c4ccc(Cl)cc4)cc23)c1F | enzyme activity | inhibitor |  | 1 µM | inhibition | < 10% |
| CCN1CCC2(CC1)NC(=O)c1c(c3ccc(Cl)c(Cl)c3n1C)C2C#N (racemic) | thermal stability |  | DSF | 10 µM | ΔTm | 0.1 °C |
| COc1ccc2c(O[C@@H]3C[C@H]4C(=O)N[C@]5(C(=O)O)CC5/C=C\CCCCC[C@H](NC(=O)OC5CCCC5)C(=O)N4C3)cc(-c3csc(NC(=O)C(C)C)n3)nc2c1C (some centres unmarked) | cell-free assay |  | competition with immobilised ligand | 1 µM | remaining binding | 79% |
| Cn1c2c(c3ccc(Cl)c(Cl)c31)C(C#N)C1(CCCC1)NC2=O (centres unmarked) | thermal stability |  | DSF | 10 µM | ΔTm | -0.2 °C |
| Cc1ccc(C(=O)Nc2ccc(CN3CCN(C)CC3)c(C(F)(F)F)c2)cc1C#Cc1cnc2cccnn12 | enzyme activity | inhibitor |  | 23.5 nM | remaining activity | 74% |
| CC(C)(C)c1nc(-c2cccc(NS(=O)(=O)c3c(F)cccc3F)c2F)c(-c2ccnc(N)n2)s1 | enzyme activity | inhibitor | radiometric | 1 µM | remaining activity | 103% |
| Nc1ncnc2occ(-c3ccc(NC(=O)Nc4cc(C(F)(F)F)ccc4F)cc3)c12 | cell-free assay | inhibitor |  | 20 µM | remaining signal | 2.4% |
| CN1CC(Oc2cnc(C#N)cc2-c2ccn3nc(NC(=O)C4CC4)cc3c2)C1 | enzyme activity | inhibitor |  | 1 µM | inhibition | -9% |
| CS(=O)(=O)N1CCCC(NC(=O)[C@H](CCC2CCCCC2)NC(=O)c2ccc(CNC(=O)c3cnc4ccccn34)cc2)C1 (some centres unmarked) | cell-free assay |  | competition with immobilised ligand | 0.1 µM | remaining binding | 76% |
| Cn1c2c(c3ccc(Cl)c(Cl)c31)C(C#N)C(C)(C)NC2=O (centres unmarked) | thermal stability |  | DSF | 10 µM | ΔTm | 0.8 °C |
| C[C@H](NC(=O)c1cnc2n1[C@](C)(Cc1ccc(C#N)cc1)C(=O)N2c1cc(Cl)c(F)c(Cl)c1)C(=O)NC1(c2ccccn2)CC1 | cell-free assay |  | competition with immobilised ligand | 1 µM | remaining binding | 100% |
| Cn1c2c(Cl)c(Cl)ccc2c2cc(N)[nH]c(=O)c21 | thermal stability |  | DSF | 10 µM | ΔTm | 0.3 °C |
| CCCOc1ccc(OC)c(F)c1C(=O)c1ccc(C(=O)N[C@@H]2CNC[C@H]2NC(=O)c2ccc3[nH]ncc3c2)cc1 | enzyme activity | inhibitor |  | 10 µM | remaining activity | 129% |
| Cc1sc(C(=O)NC2COC2)cc1-n1cc(NC(=O)Nc2c(F)cccc2Cl)cn1 | enzyme activity | inhibitor |  | 10 µM | remaining activity | 102% |
| Cn1c2c(Cl)c(Cl)ccc2c2cn[nH]c(=O)c21 | thermal stability |  | DSF | 10 µM | ΔTm | 0 °C |
| O=C(O)[C@H]1[C@H](Cn2nnc3ccccc3c2=O)CC[C@@H]1C(=O)c1ccc(OCCC2CCOCC2)cc1 | cell-free assay |  | competition with immobilised ligand | 1 µM | remaining binding | 80% |
| CNC(=O)c1cc(Oc2ccc(NC(=O)Nc3ccc(Cl)c(C(F)(F)F)c3)cc2)ccn1 | enzyme activity | inhibitor |  | 10 µM | inhibition | -16% |
| COc1ccc2c(c1)O[C@H](c1ccc(OC)c(OC)c1)C[C@@H]2NC(=O)C1(c2ccc3c(c2)OC(F)(F)O3)CC1 | cell-free assay |  | competition with immobilised ligand | 1 µM | remaining binding | 82% |
| Cc1ccc(Nc2nccc(N(C)c3ccc4c(C)n(C)nc4c3)n2)cc1S(N)(=O)=O | enzyme activity | inhibitor |  | 10 µM | inhibition | -18% |
